This note sets out measurements from paper PMC11185543 (bioRxiv, 2024).

Where a SMILES comes first, the peptide text is derived from it. The star is where a group is joined. Cbz = O=C(OCc1ccccc1)*

The subject of one test is human islets. Briefly: Polyribosome profiling of human islets treated with proinflammatory cytokines. It counts as cell-based. As to conditions: 50 nM with IFN-γ + IL-1β. The method in brief:
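Human islets were pretreated 1 h with vehicle or test compound (50 nM), then exposed 18–24 h to 1000 IU/mL IFN-γ + 50 IU/mL IL-1β. Translation was halted with 50 μg/mL cycloheximide for 10 min, and lysates were made in buffer pH 7.5 with 10 mM MgCl2. Lysates were run on a 50–10% sucrose gradient (40,000 rpm, 2 h, 4°C) and fractionated with A254 monitoring. Fraction RNA was quantified by qRT-PCR relative to input.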

Test [1] has as its system NOD mice. As to the kind of experiment: β cell mass in NOD mice after two weeks of treatment. It counts as in vivo. As to conditions: 0.25 or 2.5 mg/kg intraperitoneal for 2 weeks. The method in brief:
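Female NOD mice, 6 weeks old, were given test compound or vehicle (5% DMSO, 2% Tween 80, 20% PEG400, saline) intraperitoneally for two weeks. Pancreata were fixed in 4% paraformaldehyde, paraffin-embedded, sectioned and stained for insulin. β cell mass was derived from insulin+ area relative to whole pancreas area. N=4–5 mice per group; mean ±SEM; ANOVA.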

Test [2] relates to NOD mice. Briefly: Insulitis score in prediabetic NOD mice after two weeks of treatment. It counts as in vivo. As to conditions: 0.25 or 2.5 mg/kg intraperitoneal for 2 weeks. The method in brief: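 Female NOD mice, 6 weeks old, received vehicle (5% DMSO, 2% Tween 80, 20% PEG400, saline) or test compound by intraperitoneal injection for two weeks. Pancreata were fixed in 4% paraformaldehyde, paraffin-embedded and sectioned. Islet infiltration was scored 1–4: none, <50% circumference, >50% circumference, intra-islet. N=4–5 mice per group; mean ±SEM; ANOVA.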

In a further test the test system is PD-L1. It counts as cell-based, human. As to conditions: 10 μM concurrent with cytokines 18–24 h, GOLM1 siRNA, EndoC-βH1 cells. The method in brief: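 EndoC-βH1 cells (low-glucose DMEM, 2% BSA, nicotinamide, β-mercaptoethanol, matrigel-fibronectin coating) had 1 h pretreatment with DMSO or test compound (50 nM). They were then co-treated 18–24 h with 1000 IU/mL IFN-γ + 50 IU/mL IL-1β. For knockdown, Accell GOLM1 siRNA was used and protein was taken 72–96 h later. Proteasome blockade was 10 μM MG132 with cytokines 18–24 h, starting 72 h post-knockdown. Immunoblot; N=3 biological replicates; ANOVA.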

Another test concerns p-GCN2. Briefly: Immunoblot for p-GCN2 in mouse embryonic fibroblasts. It counts as cell-based. Particulars: 6 h, MEFs. The method, boiled down:
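MEFs grown in DMEM with 10% FBS were exposed to test compound (1 μM or 100 nM) or DMSO for 6 h. Protein lysates were collected and immunoblotted.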

Take `O=C(COc1ccc(Cl)cc1)NC1CCC(NC(=O)COc2ccc(Cl)cc2)CC1` (stereo not drawn) [ISRIB]: in the test on human islets, the “RNA sedimenting with polysomes (translation initiation blockade)” value is reported as “recovery of the RNA sedimenting with polysomes”. Also, in the test on NOD mice [1], the β cell mass result is “no effect on β cell mass”. For the same molecule, the insulitis entry in the test on NOD mice [2] was “significant reduction in insulitis”.

As for `CC(C)C[C@@H](C=O)NC(=O)[C@H](CC(C)C)NC(=O)[C@H](CC(C)C)NC(=O)OCc1ccccc1` [MG132] (Cbz-Leu-Leu-Leu-aldehyde), the “attenuation of PD-L1 levels upon GOLM1 knockdown” value with PD-L1 is recorded as “partially reversed”.

With `O=C(CC1NCCCC1O)Cn1cnc2cc(Br)c(Cl)cc2c1=O` (stereo not drawn) [halofuginone], the “effect on p-GCN2” value with p-GCN2 (100 nM) is reported as “robustly induces p-GCN2”. As for `C/C=C(/C)C(=O)O[C@H]1C(C)=C2[C@H]([C@@H]1OC(=O)CCCCCCC)[C@@](C)(OC(C)=O)C[C@H](OC(=O)CCC)[C@@]1(O)[C@H]2OC(=O)[C@@]1(C)O` [thapsigargin], the “effect on p-GCN2” value with p-GCN2 (1 μM) is reported as “suppresses it”.
